Laboratory results published in ChEMBL document CHEMBL1165910, “Synthesis and biological evaluation of new [1,2,4]triazino[5,6-b]indol-3-ylthio-1,3,5-triazines and [1,2,4]triazino[5,6-b]indol-3-ylthio-pyrimidines against Leishmania donovani” (Eur J Med Chem, 2010).
Values after ≈ are worked out from the molar mass of the structure shown. Active and inactive are the calls of the source. The calls are words filed in the database; no cut-off is given here.

Assays:
[1] = test system: Leishmania donovani; experiment: Antileishmanial activity against Leishmania donovani MHOM/IN/Dd8 promastigote carrying firefly luciferase gene infected in mouse J774A1 cells assessed as relative luminescence unit at 40 ug/mL after 72 hrs; format: functional; details: for inhibition at 40 µg/mL: MHOM/IN/Dd8, J774.A1, 72 h; for inhibition: J774.A1
[2] = test system: Leishmania donovani; experiment: Antileishmanial activity against Leishmania donovani (MHOM/IN/Dd8) amastigote infected in mouse J774 cells assessed as after 72 hrs by luminometry at 40 ug/ml; format: functional, organism-based
[3] = test system: J774.A1; experiment: (§1) Selectivity index, ratio of CC50 for mouse J774A1 cells to IC50 for IC50 Leishmania donovani MHOM/IN/Dd8; format: functional
[4] = as §1; format: functional, J774.A1
[5] = Cytotoxicity against mouse J774A1 cells after 72 hrs by MTT assay; format: cell-based, J774.A1
Outline: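 J774A.1 cells were grown in RPMI with 10% foetal calf serum and 40 µg/mL gentamycin. Exponentially growing cells (1 × 10^4/well) received compound dilutions, made from DMSO stock in complete medium, for 72 h at 37 °C in humidified CO2/air. MTT (5 mg/mL in PBS) was added for 2 h, supernatant removed and formazan dissolved in DMSO. A544 was read, and CC50 (50% viability reduction versus medium-only cells) was estimated by template.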

[6] = test system: Leishmania donovani; experiment: Antileishmanial activity against Leishmania donovani (MHOM/IN/Dd8) amastigote infected in mouse J774 cells assessed as after 72 hrs by luminometry; format: functional, organism-based; details: for IC50: MHOM/IN/Dd8, J774, 72 h
Outline: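 J774 macrophages were seeded at 1.5 × 10^4 cells/well in RPMI-1640 with 10% foetal calf serum at 37 °C under CO2. After 24 h, medium was replaced with medium containing luciferase-transfected stationary-phase promastigotes (2.25 × 10^5/well). Test material at 0.25–10 in complete medium was then added for 72 h at 37 °C. Wells were given PBS plus Steady-Glo and read by luminometer; inhibition was calculated against untreated infected controls.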

[7] = test system: Leishmania donovani; experiment: Antileishmanial activity against Leishmania donovani MHOM/IN/Dd8 promastigote carrying firefly luciferase gene infected in mouse J774A1 cells assessed as relative luminescence unit at 0.5 ug/mL after 72 hrs; format: functional; details: MHOM/IN/Dd8, J774.A1, 72 h
[8] = test system: Leishmania donovani; experiment: Antileishmanial activity against Leishmania donovani MHOM/IN/Dd8 promastigote carrying firefly luciferase gene infected in mouse J774A1 cells assessed as relative luminescence unit at 940 ug/mL after 72 hrs; format: functional, organism-based; details: J774.A1

Cc1cc(Sc2nnc3c4ccccc4n(C)c3n2)nc(NCCCN2CCOCC2)n1
inhibition at 40 µg/mL [1]: 95.1% | Activity [2]: inactive | Ratio CC50/IC50 [3]: inactive

Cc1cc(Sc2nnc3c4ccccc4n(C)c3n2)nc(N2CCN(C)CC2)n1
inhibition at 40 µg/mL [1]: 99.9% | Ratio CC50/IC50 [4]: 0.5 | CC50 at 72 h [5]: 29.2 µM | MIC ([6]; MHOM/IN/Dd8, 72 h): 68.7 µM (≈ 27.9 µg/mL) | IC50 [6]: 57.8 µM

Cc1cc(Sc2nnc3c4ccccc4n(C)c3n2)nc(NC(C)C)n1
inhibition at 40 µg/mL [1]: 99.2% | Ratio CC50/IC50 [4]: 3.66 | CC50 at 72 h [5]: 109 µM | MIC ([6]; MHOM/IN/Dd8, 72 h): 93.8 µM (≈ 34.3 µg/mL) | IC50 [6]: 29.6 µM

Cc1cc(Sc2nnc3c4ccccc4n(C)c3n2)nc(NC(C)(C)C)n1
inhibition at 40 µg/mL [1]: 66.7%

Cc1cc(Sc2nnc3c4ccccc4n(C)c3n2)nc(N2CCOCC2)n1
inhibition [1]: inactive

N=C(N)c1ccc(OCCCCCOc2ccc(C(=N)N)cc2)cc1 [PENTAMIDINE]
inhibition at 0.5 µg/mL [7]: 85% | CC50 at 72 h [5]: 52.8 µM | MIC ([6]; MHOM/IN/Dd8, 72 h): > 169 µM | IC50 [6]: 20.4 µM

Cn1c2ccccc2c2nnc(Sc3nc(N4CCCCC4)nc(N4CCCCC4)n3)nc21
inhibition at 40 µg/mL [1]: 75.6% | Ratio CC50/IC50 [4]: 56.61 | CC50 at 72 h [5]: 227 µM | MIC ([6]; MHOM/IN/Dd8, 72 h): 20.5 µM (≈ 9.48 µg/mL) | IC50 [6]: 4.01 µM

D-Gluconic acid,2,4:2',4'-O-[oxybis-(oxidostibylidyne)]bis-,trisodium salt, nonahydrate
Ratio CC50/IC50 [3]: 5.53 | inhibition [8]: 40% | MIC [6]: 164 µM

CCCCNc1nc(NCCCC)nc(Sc2nnc3c4ccccc4n(C)c3n2)n1
inhibition at 40 µg/mL [1]: 93.2% | Activity [2]: inactive | Ratio CC50/IC50 [3]: inactive | CC50 at 72 h [5]: 17.1 µM

Cn1c2ccccc2c2nnc(Sc3nc(NCCCN4CCOCC4)nc(NCCCN4CCOCC4)n3)nc21
inhibition [1]: inactive

Cn1c2ccccc2c2nnc(Sc3nc(NCCN4CCOCC4)nc(NCCN4CCOCC4)n3)nc21
inhibition at 40 µg/mL [1]: 77.1% | Activity [2]: inactive | Ratio CC50/IC50 [3]: inactive

CCN1CCN(c2nc(Sc3nnc4c5ccccc5n(C)c4n3)nc(N3CCN(CC)CC3)n2)CC1
inhibition at 40 µg/mL [1]: 100% | Ratio CC50/IC50 [4]: 6 | CC50 at 72 h [5]: 93.2 µM | MIC ([6]; MHOM/IN/Dd8, 72 h): 26.6 µM (≈ 13.8 µg/mL) | IC50 [6]: 15.5 µM

CN1CCN(c2nc(Sc3nnc4c5ccccc5n(C)c4n3)nc(N3CCN(C)CC3)n2)CC1
inhibition [1]: inactive

CC(C)Nc1nc(NC(C)C)nc(Sc2nnc3c4ccccc4n(C)c3n2)n1
inhibition at 40 µg/mL [1]: 99.3% | Ratio CC50/IC50 [4]: 3.71 | CC50 at 72 h [5]: 64.5 µM | MIC ([6]; MHOM/IN/Dd8, 72 h): 90.5 µM (≈ 37.1 µg/mL) | IC50 [6]: 17.4 µM

Cn1c2ccccc2c2nnc(Sc3nc(NC(C)(C)C)nc(NC(C)(C)C)n3)nc21
inhibition at 40 µg/mL [1]: 97.4% | Activity [2]: inactive | Ratio CC50/IC50 [3]: inactive

Cc1cc(Sc2nnc3c4ccccc4n(C)c3n2)nc(NCCN(C)C)n1
inhibition at 40 µg/mL [1]: 100% | Activity [2]: inactive | Ratio CC50/IC50 [3]: inactive

Cn1c2ccccc2c2nnc(Sc3nc(N4CCOCC4)nc(N4CCOCC4)n3)nc21
inhibition at 40 µg/mL [1]: 43.1%

CCCCNc1nc(C)cc(Sc2nnc3c4ccccc4n(C)c3n2)n1
inhibition at 40 µg/mL [1]: 99.7% | Ratio CC50/IC50 [4]: 4.82 | CC50 at 72 h [5]: 88.4 µM | MIC ([6]; MHOM/IN/Dd8, 72 h): 110 µM (≈ 41.8 µg/mL) | IC50 [6]: 18.3 µM

CN(C)CCNc1nc(NCCN(C)C)nc(Sc2nnc3c4ccccc4n(C)c3n2)n1
inhibition at 40 µg/mL [1]: 68.5%

CCN(CC)CCNc1nc(NCCN(CC)CC)nc(Sc2nnc3c4ccccc4n(C)c3n2)n1
inhibition at 40 µg/mL [1]: 49.3%

CCN(CC)CCNc1nc(C)cc(Sc2nnc3c4ccccc4n(C)c3n2)n1
inhibition at 40 µg/mL [1]: 99.9% | Activity [2]: inactive | Ratio CC50/IC50 [3]: inactive

Cc1cc(Sc2nnc3c4ccccc4n(C)c3n2)nc(N2CCCCC2)n1
inhibition at 40 µg/mL [1]: 99.3% | Ratio CC50/IC50 [4]: 6.74 | CC50 at 72 h [5]: 173 µM | MIC ([6]; MHOM/IN/Dd8, 72 h): 139 µM (≈ 54.3 µg/mL) | IC50 [6]: 25.7 µM

CCN1CCN(c2nc(C)cc(Sc3nnc4c5ccccc5n(C)c4n3)n2)CC1
inhibition at 40 µg/mL [1]: 100% | Ratio CC50/IC50 [4]: 1.06 | CC50 at 72 h [5]: 28.1 µM | MIC ([6]; MHOM/IN/Dd8, 72 h): 90.8 µM (≈ 38.2 µg/mL) | IC50 [6]: 26.3 µM

Cc1cc(Sc2nnc3c4ccccc4n(C)c3n2)nc(NCCN2CCOCC2)n1
inhibition at 40 µg/mL [1]: 51.1%
